What all share (experiment): SPR analysis
Common to all, as to format: binding

Assay [1] addresses mitogen-activated protein kinase (MAPK1) (Homo sapiens, UniProt P28482). As to conditions: for kon: read-out: Ka (association rate constant); for koff: read-out: Kd (dissociation rate constant). The procedure, abridged:
(§1)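 Each protein was amine-coupled to the chip after NHS/EDC (1:1, v/v) activation, at 14,874 RU (MMP-9), 11,000 RU (MAPK1), 11,800 RU (NFKB1) and 11,000 RU (TNF-α). A reference channel was activated and blocked without protein. Analytes flowed at 30 μL/min, with 60 s association and 120 s dissociation. Curves were fitted with 1:1 Langmuir and steady-state affinity models to give Ka, Kd and KD.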

For assay [2], the target named is T1, nuclear factor kappa B (NFKB1) (Homo sapiens, UniProt P19838).
T1 sequence (P19838 1-968): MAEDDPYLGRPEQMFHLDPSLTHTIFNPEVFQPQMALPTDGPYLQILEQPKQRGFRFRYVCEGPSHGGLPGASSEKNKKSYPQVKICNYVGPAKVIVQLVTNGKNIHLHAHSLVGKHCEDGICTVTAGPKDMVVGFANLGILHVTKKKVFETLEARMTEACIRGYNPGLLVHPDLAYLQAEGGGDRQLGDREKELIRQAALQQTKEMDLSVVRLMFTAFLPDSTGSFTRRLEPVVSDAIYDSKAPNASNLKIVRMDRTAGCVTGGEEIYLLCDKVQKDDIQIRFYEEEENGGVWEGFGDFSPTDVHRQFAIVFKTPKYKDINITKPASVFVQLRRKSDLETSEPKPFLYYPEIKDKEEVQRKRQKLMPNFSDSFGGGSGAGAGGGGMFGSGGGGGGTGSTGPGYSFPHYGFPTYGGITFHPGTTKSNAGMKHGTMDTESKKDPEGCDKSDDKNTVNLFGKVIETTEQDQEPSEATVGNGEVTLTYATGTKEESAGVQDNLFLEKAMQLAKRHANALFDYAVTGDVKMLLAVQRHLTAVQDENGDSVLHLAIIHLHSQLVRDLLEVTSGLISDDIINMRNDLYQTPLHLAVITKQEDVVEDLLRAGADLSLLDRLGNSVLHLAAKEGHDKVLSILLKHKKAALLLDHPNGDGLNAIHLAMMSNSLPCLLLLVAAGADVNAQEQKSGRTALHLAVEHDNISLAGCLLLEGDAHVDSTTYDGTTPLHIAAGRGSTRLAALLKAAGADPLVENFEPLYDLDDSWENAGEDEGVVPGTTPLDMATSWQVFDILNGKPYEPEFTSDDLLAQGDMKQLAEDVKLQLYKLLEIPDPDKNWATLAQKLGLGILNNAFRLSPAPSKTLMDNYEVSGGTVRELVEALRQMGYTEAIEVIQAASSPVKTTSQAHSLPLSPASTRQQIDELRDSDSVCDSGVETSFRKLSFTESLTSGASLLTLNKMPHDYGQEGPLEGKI
The procedure, abridged:
as §1

Assay [3] concerns the target matrix metalloproteinase-9 (MMP-9) (Homo sapiens, UniProt P14780). Put shortly: as §1
The target of assay [4] is tumor necrosis factor (TNF-α) (Homo sapiens, UniProt P01375). Put shortly: as §1
tumor necrosis factor (TNF-α), sequence (P01375 77-233 limits assumed): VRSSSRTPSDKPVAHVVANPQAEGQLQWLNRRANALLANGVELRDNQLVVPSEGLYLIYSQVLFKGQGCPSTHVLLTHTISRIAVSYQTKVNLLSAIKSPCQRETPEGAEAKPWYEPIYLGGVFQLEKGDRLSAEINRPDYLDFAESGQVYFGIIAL

mitogen-activated protein kinase (MAPK1), sequence (P28482 whole entry): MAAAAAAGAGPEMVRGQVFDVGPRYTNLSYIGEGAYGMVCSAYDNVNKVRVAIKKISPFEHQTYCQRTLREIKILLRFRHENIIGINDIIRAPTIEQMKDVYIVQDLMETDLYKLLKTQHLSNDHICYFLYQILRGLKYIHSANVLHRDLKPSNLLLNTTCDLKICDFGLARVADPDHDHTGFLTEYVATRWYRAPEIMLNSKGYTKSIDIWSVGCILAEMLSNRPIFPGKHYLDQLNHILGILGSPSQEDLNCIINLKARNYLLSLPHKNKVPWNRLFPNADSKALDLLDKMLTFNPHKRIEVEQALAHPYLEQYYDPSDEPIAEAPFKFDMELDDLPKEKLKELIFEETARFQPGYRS
matrix metalloproteinase-9 (MMP-9), sequence (P14780 94-707): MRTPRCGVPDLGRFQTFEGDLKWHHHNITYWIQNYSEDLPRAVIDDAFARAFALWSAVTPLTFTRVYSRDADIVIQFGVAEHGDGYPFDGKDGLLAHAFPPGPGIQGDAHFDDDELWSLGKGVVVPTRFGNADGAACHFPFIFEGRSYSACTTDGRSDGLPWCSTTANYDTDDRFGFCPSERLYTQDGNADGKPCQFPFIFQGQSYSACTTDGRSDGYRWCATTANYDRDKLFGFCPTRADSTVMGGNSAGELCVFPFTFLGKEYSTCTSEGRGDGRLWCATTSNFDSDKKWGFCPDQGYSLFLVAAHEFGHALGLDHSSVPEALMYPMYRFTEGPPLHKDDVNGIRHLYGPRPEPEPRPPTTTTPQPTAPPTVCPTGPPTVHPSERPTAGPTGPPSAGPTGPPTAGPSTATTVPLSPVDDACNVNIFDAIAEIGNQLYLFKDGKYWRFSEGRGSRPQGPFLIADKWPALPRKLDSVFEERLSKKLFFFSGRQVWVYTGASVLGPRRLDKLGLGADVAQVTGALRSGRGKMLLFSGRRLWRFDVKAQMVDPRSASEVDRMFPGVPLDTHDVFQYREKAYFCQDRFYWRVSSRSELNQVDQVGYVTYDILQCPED

Consider `CC(C)=CCc1cc2c(cc1O)O[C@H](c1ccc(O)cc1)CC2=O` [Bavachin], for which, in assay [1], the dissociation constant Kd came out at 26.6 µM, the kon is 9290 M⁻¹ s⁻¹ and the koff was 0.247 s⁻¹.
With `COc1cc2c(cc1CC=C(C)C)C(=O)C[C@@H](c1ccc(O)cc1)O2` [Bavachinin A], the Kd in assay [1] was found to be 6.05 µM.
Compound `COc1ccc(-c2coc3cc(O)ccc3c2=O)cc1` [Formononetin] yielded a Kd in assay [2] of 32.5 µM.
Take `O=C(/C=C/c1ccc(O[C@@H]2O[C@H](CO)[C@@H](O)[C@H](O)[C@H]2O)cc1)c1ccc(O)cc1O` [Isoliquiritin]: the Kd stood at 2.7 µM in assay [3] and 3.6 µM in assay [4].
With `O=C1C[C@@H](c2ccc(O[C@@H]3O[C@H](CO)[C@@H](O)[C@H](O)[C@H]3O)cc2)Oc2cc(O)ccc21` [Liquiritin], the dissociation constant Kd is 105 µM in assay [3] and 382 µM in assay [1]. Also, the figures for the kon in assay [3] (read-out: Ka (association rate constant)) and in assay [1] were 251 M⁻¹ s⁻¹ and 258 M⁻¹ s⁻¹, respectively. The koff in assay [3] (read-out: Kd (dissociation rate constant)) amounted to 0.0264 s⁻¹; in assay [1], 0.0984 s⁻¹.
In turn, `COc1ccc(-c2coc3cc(O[C@@H]4O[C@H](CO)[C@@H](O)[C@H](O)[C@H]4O)ccc3c2=O)cc1` [Ononin] showed a dissociation constant (Kd) in assay [1] of 41.4 µM.

The values are drawn from publication PMC8055291 (Journal of Inflammation Research, 2021).
